# Tested on: Escherichia coli
# Experiment: Antibacterial activity against Escherichia coli ATCC 35210 at […] degC measured after 72 hr by microdilution method
# Assay type: functional
# Conditions: ATCC 35210, 72 h
# Procedure, shortened: (§1)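 Bactericidal endpoint: after the 24 h broth microdilution (1.0×10⁴ CFU per well, LB broth, […] °C), wells were serially subcultured into plates of fresh broth and incubated a further 72 h. MBC was the lowest concentration with no visible growth, taken as 99.5% killing of the original inoculum.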
row,Structure (SMILES),MBC
1,COc1cc(Cc2nnc(Nc3ccc(C(F)(F)F)cc3)s2)c(S(=O)(=O)N(C)C)cc1OC,79.6 µM

# Tested on: Micrococcus flavus
# Experiment: Antibacterial activity against Micrococcus flavus ATCC 10240 at […] degC measured after 24 hr by microdilution method
# Assay type: functional
# Conditions: ATCC 10240, 24 h
# Procedure, shortened: (§2)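 Bacteria suspended in sterile saline at 1.0×10⁵ CFU/ml and added at 1.0×10⁴ CFU per well to LB broth with compound (1 mg/ml) in 96-well plates. Incubated 24 h at […] °C. MIC was the lowest concentration without visible growth under a binocular microscope. OD 655 nm was read against a blank and a positive control.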
row,MIC,Structure (SMILES)
1,9.9 µM,COc1cc(Cc2nnc(Nc3ccc(C(F)(F)F)cc3)s2)c(S(=O)(=O)N(C)C)cc1OC

# Tested on: Bacillus cereus
# Experiment: Antibacterial activity against clinical isolate Bacillus cereus at […] degC measured after 72 hr by microdilution method
# Assay type: functional
# Conditions: not given
# Procedure, shortened: as §1
row,Structure (SMILES),MBC
1,COc1cc(Cc2nnc(Nc3ccc(C(F)(F)F)cc3)s2)c(S(=O)(=O)N(C)C)cc1OC,19.9 µM

# Tested on: Pseudomonas aeruginosa
# Experiment: Antibacterial activity against Pseudomonas aeruginosa ATCC 27853 at […] degC measured after 72 hr by microdilution method
# Assay type: functional
# Conditions: ATCC 27853, 72 h
# Procedure, shortened: as §1
row,Structure (SMILES),MBC
1,COc1cc(Cc2nnc(Nc3ccc(C(F)(F)F)cc3)s2)c(S(=O)(=O)N(C)C)cc1OC,39.8 µM

# Tested on: Proteus mirabilis
# Experiment: Antibacterial activity against Proteus mirabilis at […] degC measured after 24 hr by microdilution method
# Assay type: functional
# Conditions: not given
# Procedure, shortened: as §2
row,MIC,Structure (SMILES)
1,19.9 µM,COc1cc(Cc2nnc(Nc3ccc(C(F)(F)F)cc3)s2)c(S(=O)(=O)N(C)C)cc1OC

# Tested on: Listeria monocytogenes
# Experiment: Antibacterial activity against Listeria monocytogenes NCTC 7973 at […] degC measured after 24 hr by microdilution method
# Assay type: functional
# Conditions: NCTC 7973, 24 h
# Procedure, shortened: as §2
row,MIC,Structure (SMILES)
1,39.8 µM,COc1cc(Cc2nnc(Nc3ccc(C(F)(F)F)cc3)s2)c(S(=O)(=O)N(C)C)cc1OC

# Tested on: Bacillus cereus
# Experiment: Antibacterial activity against clinical isolate Bacillus cereus at […] degC measured after 24 hr by microdilution method
# Assay type: functional
# Conditions: not given
# Procedure, shortened: as §2
row,MIC,Structure (SMILES)
1,9.9 µM,COc1cc(Cc2nnc(Nc3ccc(C(F)(F)F)cc3)s2)c(S(=O)(=O)N(C)C)cc1OC

# Tested on: Staphylococcus aureus
# Experiment: Antibacterial activity against Staphylococcus aureus ATCC 6538 at […] degC measured after 24 hr by microdilution method
# Assay type: functional
# Conditions: ATCC 6538, 24 h
# Procedure, shortened: as §2
row,MIC,Structure (SMILES)
1,19.9 µM,COc1cc(Cc2nnc(Nc3ccc(C(F)(F)F)cc3)s2)c(S(=O)(=O)N(C)C)cc1OC

# Tested on: Aspergillus fumigatus
# Experiment: Antifungal activity against plant isolate Aspergillus fumigatus at 28 degC measured after 72 hr by microdilution method
# Assay type: functional
# Conditions: not given
# Procedure, shortened: (§3)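 Fungi were kept on malt agar at 4 °C. Spores were washed off with sterile 0.85% saline containing 0.1% Tween 80 and adjusted to about 1.0×10⁵ per well. Compounds were dissolved in DMSO (1 mg/ml stock) and serially diluted in malt broth with inoculum in 96-well plates, 72 h at 28 °C, for MIC. MFC came from subculture into fresh broth for a further 72 h at 28 °C.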
Structure (SMILES),MFC,MIC
COc1cc(Cc2nnc(Nc3ccc(C(F)(F)F)cc3)s2)c(S(=O)(=O)N(C)C)cc1OC,39.8 µM,19.9 µM

# Tested on: Fulvia fulva
# Experiment: Antifungal activity against Passalora fulva TK5318 at 28 degC measured after 72 hr by microdilution method
# Assay type: functional
# Conditions: TK5318, 72 h
# Procedure, shortened: as §3
MIC,Structure (SMILES),MFC
9.9 µM,COc1cc(Cc2nnc(Nc3ccc(C(F)(F)F)cc3)s2)c(S(=O)(=O)N(C)C)cc1OC,19.9 µM

# Tested on: Salmonella typhimurium
# Experiment: Antibacterial activity against Salmonella enterica subsp. enterica serovar Typhimurium ATCC 13311 at […] degC measured after 24 hr by microdilution method
# Assay type: functional
# Conditions: ATCC 13311, 24 h
# Procedure, shortened: as §2
row,MIC,Structure (SMILES)
1,9.9 µM,COc1cc(Cc2nnc(Nc3ccc(C(F)(F)F)cc3)s2)c(S(=O)(=O)N(C)C)cc1OC

# Tested on: Micrococcus flavus
# Experiment: Antibacterial activity against Micrococcus flavus ATCC 10240 at […] degC measured after 72 hr by microdilution method
# Assay type: functional
# Conditions: ATCC 10240, 72 h
# Procedure, shortened: as §1
row,Structure (SMILES),MBC
1,COc1cc(Cc2nnc(Nc3ccc(C(F)(F)F)cc3)s2)c(S(=O)(=O)N(C)C)cc1OC,19.9 µM

# Tested on: Proteus mirabilis
# Experiment: Antibacterial activity against Proteus mirabilis at […] degC measured after 72 hr by microdilution method
# Assay type: functional
# Conditions: not given
# Procedure, shortened: as §1
row,Structure (SMILES),MBC
1,COc1cc(Cc2nnc(Nc3ccc(C(F)(F)F)cc3)s2)c(S(=O)(=O)N(C)C)cc1OC,79.6 µM

# Tested on: Pseudomonas aeruginosa
# Experiment: Antibacterial activity against Pseudomonas aeruginosa ATCC 27853 at […] degC measured after 24 hr by microdilution method
# Assay type: functional
# Conditions: ATCC 27853, 24 h
# Procedure, shortened: as §2
row,MIC,Structure (SMILES)
1,19.9 µM,COc1cc(Cc2nnc(Nc3ccc(C(F)(F)F)cc3)s2)c(S(=O)(=O)N(C)C)cc1OC

# Tested on: Aspergillus versicolor
# Experiment: Antifungal activity against Aspergillus versicolor ATCC 11730 at 28 degC measured after 72 hr by microdilution method
# Assay type: functional
# Conditions: ATCC 11730, 72 h
# Procedure, shortened: as §3
MIC,Structure (SMILES),MFC
9.9 µM,COc1cc(Cc2nnc(Nc3ccc(C(F)(F)F)cc3)s2)c(S(=O)(=O)N(C)C)cc1OC,39.8 µM

# Tested on: Escherichia coli
# Experiment: Antibacterial activity against Escherichia coli ATCC 35210 at […] degC measured after 24 hr by microdilution method
# Assay type: functional
# Conditions: ATCC 35210, 24 h
# Procedure, shortened: as §2
row,MIC,Structure (SMILES)
1,39.8 µM,COc1cc(Cc2nnc(Nc3ccc(C(F)(F)F)cc3)s2)c(S(=O)(=O)N(C)C)cc1OC

# Tested on: Penicillium ochrochloron
# Experiment: Antifungal activity against Penicillium ochrochloron ATCC 9112 at 28 degC measured after 72 hr by microdilution method
# Assay type: functional
# Conditions: ATCC 9112, 72 h
# Procedure, shortened: as §3
MIC,Structure (SMILES),MFC
9.9 µM,COc1cc(Cc2nnc(Nc3ccc(C(F)(F)F)cc3)s2)c(S(=O)(=O)N(C)C)cc1OC,39.8 µM

# Tested on: Salmonella typhimurium
# Experiment: Antibacterial activity against Salmonella enterica subsp. enterica serovar TyphimuriumATCC 13311 at […] degC measured after 72 hr by microdilution method
# Assay type: functional, Salmonella enterica subsp. enterica serovar Typhimurium
# Conditions: ATCC 13311, 72 h
# Procedure, shortened: as §1
row,Structure (SMILES),MBC
1,COc1cc(Cc2nnc(Nc3ccc(C(F)(F)F)cc3)s2)c(S(=O)(=O)N(C)C)cc1OC,19.9 µM

# Tested on: Aspergillus niger
# Experiment: Antifungal activity against Aspergillus niger ATCC 6275 at 28 degC measured after 72 hr by microdilution method
# Assay type: functional
# Conditions: ATCC 6275, 72 h
# Procedure, shortened: as §3
MIC,Structure (SMILES),MFC
19.9 µM,COc1cc(Cc2nnc(Nc3ccc(C(F)(F)F)cc3)s2)c(S(=O)(=O)N(C)C)cc1OC,39.8 µM

# Tested on: Talaromyces funiculosus
# Experiment: Antifungal activity against Talaromyces funiculosus ATCC 36839 at 28 degC measured after 72 hr by microdilution method
# Assay type: functional
# Conditions: ATCC 36839, 72 h
# Procedure, shortened: as §3
MIC,Structure (SMILES),MFC
9.9 µM,COc1cc(Cc2nnc(Nc3ccc(C(F)(F)F)cc3)s2)c(S(=O)(=O)N(C)C)cc1OC,19.9 µM

# Tested on: Trichoderma viride
# Experiment: Antifungal activity against Hypocrea rufa IAM 5061 at 28 degC measured after 72 hr by microdilution method
# Assay type: functional
# Conditions: IAM 5061, 72 h
# Procedure, shortened: as §3
MIC,Structure (SMILES),MFC
9.9 µM,COc1cc(Cc2nnc(Nc3ccc(C(F)(F)F)cc3)s2)c(S(=O)(=O)N(C)C)cc1OC,19.9 µM

# Tested on: Staphylococcus aureus
# Experiment: Antibacterial activity against Staphylococcus aureus ATCC 6538 at […] degC measured after 72 hr by microdilution method
# Assay type: functional
# Conditions: ATCC 6538, 72 h
# Procedure, shortened: as §1
row,Structure (SMILES),MBC
1,COc1cc(Cc2nnc(Nc3ccc(C(F)(F)F)cc3)s2)c(S(=O)(=O)N(C)C)cc1OC,39.8 µM

# Tested on: Aspergillus flavus
# Experiment: Antifungal activity against Aspergillus flavus ATCC 9643 at 28 degC measured after 72 hr by microdilution method
# Assay type: functional
# Conditions: ATCC 9643, 72 h
# Procedure, shortened: as §3
MIC,Structure (SMILES),MFC
19.9 µM,COc1cc(Cc2nnc(Nc3ccc(C(F)(F)F)cc3)s2)c(S(=O)(=O)N(C)C)cc1OC,39.8 µM

# Tested on: Listeria monocytogenes
# Experiment: Antibacterial activity against Listeria monocytogenes NCTC 7973 at […] degC measured after 72 hr by microdilution method
# Assay type: functional
# Conditions: NCTC 7973, 72 h
# Procedure, shortened: as §1
row,Structure (SMILES),MBC
1,COc1cc(Cc2nnc(Nc3ccc(C(F)(F)F)cc3)s2)c(S(=O)(=O)N(C)C)cc1OC,79.6 µM
